Measurements taken from ChEMBL document CHEMBL1142686, “CoMFA, synthesis, and pharmacological evaluation of (E)-3-(2-carboxy-2-arylvinyl)-4,6-dichloro-1H-indole-2-carboxylic acids: 3-[2-(3-aminophenyl)-2-carboxyvinyl]-4,6-dichloro-1H-indole-2-carboxylic acid, a potent selective glycine-site NMDA receptor antagonist” (J Med Chem, 2005).
“And” between values parts separate entries of the source, which are not always exact repeats. Equal entries are not always repeated.

Tests used:
Rattus norvegicus [1] = organism: Rattus norvegicus; assay: In vitro inhibitory concentration against glutamate stimulated accumulation of cyclic GMP in neonatal rat cerebral slices; assay type: functional
Mus musculus [2] = assay: In vivo effective dose of compound to protect mice from quinolinic acid seizures upon intravenous administration; assay type: functional
Glutamate NMDA receptor [3] = assay: In vitro inhibitory concentration against binding of the [3H]glycine to strychnine-insensitive glycine binding sites of rat N-methyl-D-aspartate glutamate receptor; assay type: protein-complex assay
Rattus norvegicus [4] = assay: In vivo effective dose to protect rats against maximal electroshock induced seizures upon intravenous administration; assay type: functional
Outline: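 Maximal electroshock seizures in adult male CDF rats, compound iv, vehicle water, saline or 50 mM Tris base at 1 mL/kg.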

Glutamate NMDA receptor [5] = assay: Antagonist activity of compound against rat N-methyl-D-aspartate glutamate receptor using 11 nM [3H]glycine; assay type: functional
Mus musculus [6] = assay: In vivo effective dose to protect the mouse (DBA/2J) from audiogenic seizures upon intraperitoneal administration; assay type: functional; conditions: ip
Mus musculus [7] = assay: In vivo effective dose against harmaline induced cGMP elevation in mouse cerebellum upon intravenous administration; assay type: functional
Rattus norvegicus [8] = assay: Reduction of infarct volume in rat with distal middle cerebral artery occlusion at total dose of 490 mg/kg after -15 min of initiation (duration of effect 6 h); assay type: functional
Rattus norvegicus [9] = assay: Reduction of infarct in rat with proximal middle cerebral artery occlusion at total dose of 31.5 mg/kg after 30 min initiation (duration of effect 6 h); assay type: functional
Rattus norvegicus [10] = assay: Reduction of infarct in rat with proximal middle cerebral artery occlusion at total dose of 490 mg/kg after 30 min initiation (duration of effect 6 h); assay type: functional
Rattus norvegicus [11] = assay: Reduction of infarct in rat with proximal middle cerebral artery occlusion at total dose of 245 mg/kg after 30 min initiation (duration of effect 6 h); assay type: functional
Rattus norvegicus [12] = assay: Reduction of infarct in rat with proximal middle cerebral artery occlusion at total dose of 245 mg/kg after 180 min initiation (duration of effect 6 h); assay type: functional
Rattus norvegicus [13] = assay: Reduction of infarct volume in rat with distal middle cerebral artery occlusion at total dose of 135 mg/kg after 30 min of initiation (duration of effect 4 h); assay type: functional
Rattus norvegicus [14] = assay: Reduction of infarct in rat with proximal middle cerebral artery occlusion at total dose of 245 mg/kg after 480 min initiation (duration of effect 6 h); assay type: functional
Rattus norvegicus [15] = assay: Reduction of infarct in rat with proximal middle cerebral artery occlusion at total dose of 490 mg/kg after -15 min initiation (duration of effect 6 h); assay type: functional
Rattus norvegicus [16] = assay: Reduction of infarct in rat with proximal middle cerebral artery occlusion at total dose of 16 mg/kg after 30 min initiation (duration of effect 6 h); assay type: functional
Rattus norvegicus [17] = assay: Reduction of infarct in rat with proximal middle cerebral artery occlusion at total dose of 245 mg/kg after 360 min initiation (duration of effect 6 h); assay type: functional
Rattus norvegicus [18] = assay: Reduction of infarct volume in rat with distal middle cerebral artery occlusion at total dose of 126 mg/kg after -15 min of initiation (duration of effect 6 h); assay type: functional
[19] = Half life was measured in rat following intravenous administration; assay type: ADME, organism-based; conditions: in vivo
Rattus norvegicus [20] = assay: Reduction of infarct in rat with proximal middle cerebral artery occlusion at total dose of 123 mg/kg after 30 min initiation (duration of effect 6 h); assay type: functional
Rattus norvegicus [21] = assay: Reduction of infarct in rat with proximal middle cerebral artery occlusion at total dose of 62 mg/kg after 30 min initiation (duration of effect 6 h); assay type: functional
Rattus norvegicus [22] = assay: Reduction of infarct in rat with proximal middle cerebral artery occlusion at total dose of 245 mg/kg after 120 min initiation (duration of effect 6 h); assay type: functional
Rattus norvegicus [23] = assay: Reduction of infarct volume in rat with distal middle cerebral artery occlusion at total dose of 245 mg/kg after -15 min of initiation (duration of effect 6 h); assay type: functional
Glutamate NMDA receptor [24] = assay: Antagonist activity of compound against rat N-methyl-D-aspartate glutamate receptor using [3H]glycine
Glutamate NMDA receptor [25] = assay: Binding affinity against strychnine-insensitive glycine sites of rat N-methyl-D-aspartate glutamate receptor using [3H]glycine; assay type: protein-complex assay
Outline: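 Strychnine-insensitive [3H]glycine binding to washed, Triton-treated rat cortical/hippocampal membranes. Triplicates with strychnine and 400 µg protein in 50 mM HEPES-KOH pH 7.4, 30 min at 4 °C. Ended by centrifugation; pellets counted by scintillation; nonspecific binding taken in 0.1 mM D-serine. IC50 = concentration halving specific binding, mean of two or more experiments, fitted by logistic nonlinear regression.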

Rattus norvegicus [26] = assay: Reduction of infarct volume in rat with distal middle cerebral artery occlusion at total dose of 52 mg/kg after -15 min of initiation (duration of effect 6 h); assay type: functional
Rattus norvegicus [27] = assay: Reduction of infarct volume in rat with distal middle cerebral artery occlusion at total dose of 52 mg/kg after 30 min of initiation (duration of effect 6 h); assay type: functional
Rattus norvegicus [28] = assay: Reduction of infarct volume in rat with proximal middle cerebral artery occlusion at total dose of 52 mg/kg after 180 min of initiation (duration of effect 6 h); nd=Not determined; assay type: functional
Rattus norvegicus [29] = assay: Reduction of infarct volume in rat with proximal middle cerebral artery occlusion at total dose of 52 mg/kg after -15 min of initiation (duration of effect 6 h); assay type: functional

SMILES | IC50 (Rattus norvegicus [1]) [nM] | IC50 (Glutamate NMDA receptor [3]) [nM] | IC50 (Glutamate NMDA receptor [5]) [nM] | ED50 (Mus musculus [2]) [mg/kg] | ED50 (Rattus norvegicus [4]) [mg/kg] | ED50 (Mus musculus [6]) [mg/kg] | ED50 (Mus musculus [7]) [mg/kg] | also measured
O=C(O)/C(=C/c1c(C(=O)O)[nH]c2cc(Cl)cc(Cl)c12)c1cccc(NC(=O)c2ccccc2)c1 | – | – | 512 | – | – | – | – | –
O=c1[nH]c2cc(Cl)ccc2c(O)c1-c1cccc(Oc2ccccc2)c1 | 31 | 13.2 | – | 5.2 | 3.5 | 1 | < 0.05 | –
O=C(O)/C(=C/c1c(C(=O)O)[nH]c2cc(Cl)cc(Cl)c12)c1cccc2ccccc12 | – | – | 145 | – | – | – | – | –
Nc1cccc(/C(=C/c2c(C(=O)O)[nH]c3cc(Cl)cc(Cl)c23)C(=O)O)c1 | – | – | – | – | – | – | – | Ki (Glutamate NMDA receptor [25]): 553 nM
O=C(NCc1ccccc1)/C(=C/c1c(C(=O)O)[nH]c2cc(Cl)cc(Cl)c12)c1ccccc1 | – | – | 31 | – | – | – | – | –
COC(=O)Nc1cccc(/C(=C\c2c(C(=O)O)[nH]c3cc(Cl)cc(Cl)c23)C(=O)O)c1 | 840 | 114 | 114 | > 64 | > 128 | 8.5 | > 64 | –
O=C(/C=C/c1c(C(=O)[O-])[nH]c2cc(Cl)cc(Cl)c12)Nc1ccccc1.[Na+] [GAVESTINEL SODIUM] | 262 | 15.2 | – | > 64 | > 32 | > 25 | – | –
O=C(/C=C/c1c(C(=O)O)[nH]c2cc(Cl)cc(Cl)c12)Nc1ccccc1 [GAVESTINEL] | – | – | 15 | – | – | – | – | –
O=c1[nH]c2cc(Cl)c(Cl)c([N+](=O)[O-])c2[nH]c1=O [LICOSTINEL] | 183 | 20 | – | 14.7 | 46.3 | 3.7 | 3.5 | Reduction (Rattus norvegicus [26]): 18%; Reduction (Rattus norvegicus [27]): 33% and 24%; Reduction (Rattus norvegicus [28]): 28%; Reduction (Rattus norvegicus [29]): 50%

More lines, main results first:

IC50 (Rattus norvegicus [1]) [nM] | IC50 (Glutamate NMDA receptor [3]) [nM] | IC50 (Glutamate NMDA receptor [5]) [nM] | SMILES | ED50 (Mus musculus [2]) [mg/kg] | ED50 (Rattus norvegicus [4]) [mg/kg] | ED50 (Mus musculus [6]) [mg/kg] | ED50 (Mus musculus [7]) [mg/kg] | also measured
87 | 9.6 | 14 | O=C(O)/C(=C/c1c(C(=O)O)[nH]c2cc(Cl)cc(Cl)c12)c1ccsc1 | 29.5 | 54.1 | 18.6 | 35 | –
364 | 24.3 | – | Nc1cccc(/C(=C\c2c(C(=O)O)[nH]c3cc(Cl)cc(Cl)c23)C(=O)O)c1 | 14.9 | 30.6 | 10.8 | 15 | Reduction (Rattus norvegicus [8]): 32%; Reduction (Rattus norvegicus [9]): 40%; Reduction (Rattus norvegicus [10]): 77%; Reduction (Rattus norvegicus [11]): 68% and 57% and 76% and 71%; Reduction (Rattus norvegicus [12]): 41%; Reduction (Rattus norvegicus [13]): 28%; Reduction (Rattus norvegicus [14]): 13%; Reduction (Rattus norvegicus [15]): 73%; Reduction (Rattus norvegicus [16]): 12%; Reduction (Rattus norvegicus [17]): 58% and 59%; Reduction (Rattus norvegicus [18]): 0%; half-life [19]: > 1 h; Reduction (Rattus norvegicus [20]): 49%; Reduction (Rattus norvegicus [21]): 48%; Reduction (Rattus norvegicus [22]): 50%; Reduction (Rattus norvegicus [23]): 13%
282 | 10.9 | – | O=C(O)/C(=C/c1c(C(=O)O)[nH]c2cc(Cl)cc(Cl)c12)c1ccccc1 | 37 | 29 | 12.2 | 59 | IC50 (Glutamate NMDA receptor [24]): 11 nM
– | – | 35.5 | O=C(O)/C(=C/c1c(C(=O)O)[nH]c2cc(Cl)cc(Cl)c12)c1ccc(F)cc1 | – | – | – | – | –
– | – | 167 | CS(=O)(=O)Nc1ccc(/C(=C\c2c(C(=O)O)[nH]c3cc(Cl)cc(Cl)c23)C(=O)O)cc1 | – | – | – | – | –
– | – | 9 | O=C(O)/C(=C/c1c(C(=O)O)[nH]c2cc(Cl)cc(Cl)c12)c1cccs1 | – | – | – | – | –
– | – | 105 | Cc1ccc(/C(=C\c2c(C(=O)O)[nH]c3cc(Cl)cc(Cl)c23)C(=O)O)cc1 | – | – | – | – | –
– | – | 22 | O=C(O)/C(=C/c1c(C(=O)O)[nH]c2cc(Cl)cc(Cl)c12)c1ccco1 | – | – | – | – | –
– | – | 89 | O=C(O)/C(=C/c1c(C(=O)O)[nH]c2cc(Cl)cc(Cl)c12)c1ccc(C(F)(F)F)cc1 | – | – | – | – | –
– | – | 21 | O=C(O)/C(=C/c1c(C(=O)O)[nH]c2cc(Cl)cc(Cl)c12)c1ccc([N+](=O)[O-])cc1 | – | – | – | – | –
